# The source made the active and inactive calls. The rule behind the calls is not given here.
# Tests used:
# [1] = test system: DNA; assay: Induction of DNA damage in human K562 cells assessed as induction of DNA break formation by measuring H2AX phosphorylation at 10 uM incubated for 2 hrs by Western blot analysis; type: cell-based
# Procedure, shortened: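 K562 cells were given 10 μM drug for 2 h, then washed extensively. They were lysed in SDS sample buffer (2% SDS, 60 mM Tris–HCl pH 6.8) and run on SDS-PAGE. Blots were probed for γH2AX (1:1000), with β-actin (1:10000) as the loading control. The γH2AX signal was quantified relative to actin.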
# [2] = biological target: DNA topoisomerase 2-alpha (Homo sapiens) (UniProt P11388); assay: Induction of relocalization of GFP-tagged Topo2a (unknown origin) expressed in human MEL-JUSO cells at 10 uM incubated for 15 mins; type: cell-based
# Procedure, shortened: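 MelJuSo cells were transiently transfected with a TopoIIα-GFP construct and imaged live by confocal microscopy. Relocalization of TopoIIα was expressed as a fractional distance.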
# [3] = test system: MEL-JUSO; assay: Induction of histone eviction in human MEL-JUSO cells assessed as release of photoactivated green fluorescent protein-labeled histone H2A at 10 uM incubated for 2 hrs by time-lapse confocal microscopy; type: functional, cell-based
# Procedure, shortened: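 MelJuSo cells stably expressing PAGFP-H2A were kept in IMDM with 8% FCS and G-418. Nuclear regions were photoactivated and 10 μM drug was added. Time-lapse confocal imaging (63× lens, climate chamber) followed the loss of fluorescence from the activated regions. Values are mean ± SD of 10–20 cells from at least three independent experiments.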
# [4] = Drug uptake in human K562 cells at 1 uM by flow cytometry relative to doxorubicin; type: ADME, cell-based; settings: k562, 1 µM
# Procedure, shortened: (§1)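 K562 cells in RPMI-1640 with 8% FCS were exposed to 1 μM drug for 2 h. They were then washed, collected and fixed with paraformaldehyde. The intrinsic anthracycline fluorescence was read by flow cytometry with a 561 nm laser and a 610/20 nm detector.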
# [5] = test system: DNA; assay: Induction of DNA damage in human K562 cells assessed as induction of DNA break formation by measuring H2AX phosphorylation at 10 uM incubated for 2 hrs by constant-field gel […] method; type: cell-based
# Procedure, shortened: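 K562 cells were exposed to 10 μM drug for 2 h and washed extensively. DNA double-strand breaks were then resolved by constant-field gel electrophoresis and the images quantified. Results are mean ± SD of three independent experiments.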
# [6] = test system: U-87 MG; assay: Cytotoxicity in human U87 cells assessed as reduction in cell viability incubated for 2 hrs by Cell-titer-blue assay; type: functional, cell-based, U-87MG ATCC
# Procedure, shortened: (§2)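 The drugs were then removed and the cells grown a further 72 h before a CellTiter-Blue viability read. Survival was normalized to the untreated control and background-corrected, with mean ± SD from three experiments. Culture was at 37 °C in 5% CO2.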
# [7] = test system: DU-145; assay: Cytotoxicity in human DU-145 cells assessed as reduction in cell viability incubated for 2 hrs by Cell-titer-blue assay; type: functional, cell-based; settings: DU-145, 2 h; procedure, shortened: as §2
# [8] = test system: K562; assay: Cytotoxicity in human K562 cells assessed as reduction in cell viability incubated for 2 hrs by Cell-titer-blue assay; type: functional, cell-based; settings: K562, 2 h
# Procedure, shortened: as §2, with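 “CO2. Media with 8% FCS were RPMI-1640 (DU145, HCT116, K562, PC3), IMDM (MelJuSo) and DMEM (U87).” for “CO2.”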
# [9] = test system: PC-3; assay: Cytotoxicity in human PC-3 cells assessed as reduction in cell viability incubated for 2 hrs by Cell-titer-blue assay; type: functional, cell-based; settings: PC-3, 2 h; procedure, shortened: as §2
# [10] = test system: MEL-JUSO; assay: Cytotoxicity in human MEL-JUSO cells assessed as reduction in cell viability incubated for 2 hrs by Cell-titer-blue assay; type: functional, cell-based; procedure, shortened: as §2
# [11] = test system: HCT-116; assay: Cytotoxicity in human HCT-116 cells assessed as reduction in cell viability incubated for 2 hrs by Cell-titer-blue assay; type: functional, cell-based; settings: HCT-116, 2 h; procedure, shortened: as §2
# [12] = Drug uptake in human K562 cells at 1 uM by flow cytometry relative to aclarubicin; type: ADME, cell-based; settings: k562, 1 µM; procedure, shortened: as §1
# Sequence of DNA topoisomerase 2-alpha (Homo sapiens) (P11388 whole entry): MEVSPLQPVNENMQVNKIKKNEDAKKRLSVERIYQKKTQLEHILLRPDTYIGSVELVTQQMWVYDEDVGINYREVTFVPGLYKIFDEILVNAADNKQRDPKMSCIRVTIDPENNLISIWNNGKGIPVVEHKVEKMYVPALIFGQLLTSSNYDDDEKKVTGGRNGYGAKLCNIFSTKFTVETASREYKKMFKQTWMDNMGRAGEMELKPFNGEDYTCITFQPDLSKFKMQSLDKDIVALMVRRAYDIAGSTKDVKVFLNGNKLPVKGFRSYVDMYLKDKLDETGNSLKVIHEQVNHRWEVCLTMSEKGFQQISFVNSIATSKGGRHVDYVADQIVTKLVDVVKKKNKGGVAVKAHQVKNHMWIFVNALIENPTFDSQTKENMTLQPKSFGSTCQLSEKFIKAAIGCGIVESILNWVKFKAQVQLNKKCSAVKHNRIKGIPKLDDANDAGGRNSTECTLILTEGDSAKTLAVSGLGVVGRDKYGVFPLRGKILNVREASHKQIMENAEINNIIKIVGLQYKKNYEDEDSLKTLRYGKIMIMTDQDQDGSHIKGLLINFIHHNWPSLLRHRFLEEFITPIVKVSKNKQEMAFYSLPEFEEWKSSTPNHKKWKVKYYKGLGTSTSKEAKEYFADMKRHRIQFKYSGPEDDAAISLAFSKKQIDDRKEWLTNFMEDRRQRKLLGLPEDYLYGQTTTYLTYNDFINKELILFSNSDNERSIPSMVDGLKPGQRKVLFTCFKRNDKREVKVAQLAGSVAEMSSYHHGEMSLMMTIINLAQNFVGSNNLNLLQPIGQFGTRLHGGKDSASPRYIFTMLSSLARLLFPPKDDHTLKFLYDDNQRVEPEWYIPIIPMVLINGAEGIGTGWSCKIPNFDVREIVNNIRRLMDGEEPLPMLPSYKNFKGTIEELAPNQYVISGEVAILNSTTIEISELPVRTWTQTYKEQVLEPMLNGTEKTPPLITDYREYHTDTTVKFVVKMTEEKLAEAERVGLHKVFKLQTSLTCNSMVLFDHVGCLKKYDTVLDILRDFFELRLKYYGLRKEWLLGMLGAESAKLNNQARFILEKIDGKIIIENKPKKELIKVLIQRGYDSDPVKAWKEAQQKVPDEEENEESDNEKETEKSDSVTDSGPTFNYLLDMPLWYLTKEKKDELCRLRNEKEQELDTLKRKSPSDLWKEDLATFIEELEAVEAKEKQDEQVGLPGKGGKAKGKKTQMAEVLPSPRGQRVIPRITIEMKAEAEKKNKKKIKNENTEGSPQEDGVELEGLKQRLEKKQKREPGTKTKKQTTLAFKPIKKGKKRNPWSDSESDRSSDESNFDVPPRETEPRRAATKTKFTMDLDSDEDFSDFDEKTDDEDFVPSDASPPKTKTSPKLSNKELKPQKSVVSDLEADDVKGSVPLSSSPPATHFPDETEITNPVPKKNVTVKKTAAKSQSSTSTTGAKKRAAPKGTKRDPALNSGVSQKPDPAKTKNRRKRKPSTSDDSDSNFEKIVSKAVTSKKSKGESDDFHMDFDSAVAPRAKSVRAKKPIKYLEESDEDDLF
Activity [2],SMILES,Activity [1],Activity [3],Drug uptake [4],Activity [5],IC50 [6] [µM],IC50 [7] [µM],IC50 [8] [µM],Activity ([2]; filed as modulator),IC50 [9] [µM],IC50 [10] [µM],IC50 [11] [µM],Drug uptake [12],fold change (FC) [4]
inactive,COc1cccc2c1C(=O)c1c(O)c3c(c(O)c1C2=O)C[C@@](O)(C(=O)CO)C[C@@H]3O[C@H]1C[C@H](N)[C@H](O[C@H]2C[C@H](O)[C@H](O)[C@H](C)O2)[C@H](C)O1,inactive,inactive,Not Active,inactive,–,–,–,–,–,–,–,–,–
–,COc1cccc2c1C(=O)c1c(O)c3c(c(O)c1C2=O)C[C@@](O)(C(=O)CO)C[C@@H]3O[C@H]1C[C@H](N)[C@H](O)[C@H](C)O1 [DOXORUBICIN],Active,Active,–,Active,0.381,0.534,0.361,Active,1.15,0.237,0.579,–,–
–,CC[C@@]1(O)C[C@H](O[C@H]2C[C@H](N)[C@H](O[C@H]3C[C@H](O)[C@H](O[C@H]4CCC(=O)[C@H](C)O4)[C@H](C)O3)[C@H](C)O2)c2c(cc3c(c2O)C(=O)c2c(O)cccc2C3=O)[C@H]1C(=O)OC,inactive,inactive,–,inactive,–,–,3.04,Active,–,–,–,Active,–
–,COc1cccc2c1C(=O)c1c(O)c3c(c(O)c1C2=O)C[C@@](O)(C(=O)CO)C[C@@H]3O[C@H]1C[C@H](N(C)C)[C@H](O[C@H]2C[C@H](O)[C@H](O)[C@H](C)O2)[C@H](C)O1,inactive,Active,Not Active,inactive,0.603,3.2,2.41,Active,3.2,1.57,1.37,–,–
–,CC[C@@]1(O)C[C@H](O[C@H]2C[C@H](N(C)C)[C@H](O[C@H]3C[C@H](O)[C@H](O)[C@H](C)O3)[C@H](C)O2)c2c(cc3c(c2O)C(=O)c2c(O)cccc2C3=O)[C@H]1C(=O)OC,inactive,Active,–,inactive,0.448,0.509,0.211,Active,0.383,0.423,0.261,Active,–
–,CC[C@@]1(O)C[C@H](O[C@H]2C[C@H](N)[C@H](O)[C@H](C)O2)c2c(cc3c(c2O)C(=O)c2c(O)cccc2C3=O)[C@H]1C(=O)OC,inactive,inactive,–,inactive,–,–,–,Active,–,–,–,Not Active,–
–,COc1cccc2c1C(=O)c1c(O)c3c(c(O)c1C2=O)C[C@@](O)(C(=O)CO)C[C@@H]3O[C@H]1C[C@H](N)[C@H](O[C@H]2C[C@H](O)[C@H](O[C@H]3CCC(=O)[C@H](C)O3)[C@H](C)O2)[C@H](C)O1,Active,inactive,Not Active,Active,2.21,1.36,1.41,Active,1.54,1.81,1.86,–,–
–,CC[C@@]1(O)C[C@H](O[C@H]2C[C@H](N(C)C)[C@H](O[C@H]3C[C@H](O)[C@H](O[C@H]4CCC(=O)[C@H](C)O4)[C@H](C)O3)[C@H](C)O2)c2c(cc3c(c2O)C(=O)c2c(O)cccc2C3=O)[C@H]1C(=O)OC [ACLARUBICIN],inactive,Active,–,inactive,0.137,0.129,0.076,Active,0.101,0.048,0.04,–,–
–,COc1cccc2c1C(=O)c1c(O)c3c(c(O)c1C2=O)C[C@@](O)(C(=O)CO)C[C@@H]3O[C@H]1C[C@H](N(C)C)[C@H](O[C@H]2C[C@H](O)[C@H](O[C@H]3CCC(=O)[C@H](C)O3)[C@H](C)O2)[C@H](C)O1,inactive,Active,–,inactive,0.033,0.017,0.026,Active,0.034,0.007,0.008,–,4

# Reference: ChEMBL document CHEMBL4680284, “Doxorubicin and Aclarubicin: Shuffling Anthracycline Glycans for Improved Anticancer Agents” (J Med Chem, 2020)
